Source: PubChem (several laboratories)
An excerpt weighted towards active compounds, which were near 4.3% of everything screened.
Yeast superoxide – reduction of superoxide in aged yeast, primary screen, HTS. S. cerevisiae aged cells, superoxide DHE fluorescence; hits give low values. superoxide response (% of plate mean), % at 10 µM. 330,000 tested, 0.18% active. AID 2690, 2010;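 active = superoxide response under a set limit, about three screen SD below normal, cut at about 65% in these data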;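 note: yeast aged for seven days with compound at 30 °C before DHE staining; 100% = average MFI of all compound-treated wells on the plate with controls excluded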
SMARCA2 activ – SMARCA2 (BRM) function activators, primary screen, cell-based, luminescence, high throughput. MG213 cells, MMTV-luciferase reporter, dexamethasone, overnight. activation, % at 9.1 µM. 370,000 tested, 1% active; in the data active = activation above about 7.8%;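 note: 0% = vehicle wells and 100% = reference activator wells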
SR-BI uptake up – activators of SR-BI mediated DiI-HDL uptake, primary screen, ldlA[mSR-BI] CHO cells, DiI fluorescence. 3 h; 100 = double the neutral-control signal. activation, % at 12.5 µM. 320,000 tested, 0.096% active;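 active = mean replicate activation of at least 60% and every replicate at or above 60%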;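 note: 0% = median plate neutral-control signal and 100% = twice that signal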
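Assay system: LDL receptor-deficient CHO ldlA cells overexpressing murine SR-BI / Medium: BSA-supplemented, HEPES-buffered Ham's F12, pH 7.4 / Probe or stimulus: DiI-labelled HDL at 10 µg/mL final / Timing: compound with DiI-HDL co-incubation, 3 h at 37 °C / Technique: bottom-read cell fluorescence after medium removal, ex 550/em 595 nm / Measure: HDL uptake via cellular fluorescence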
Lipid droplet – inhibitors of hepatocyte lipid droplet formation, primary screen, imaging, high-throughput imaging, BODIPY stain; inhibition, % at 6.5 µM; 240,000 tested, 0.4% active; AML12 mouse hepatocytes, oleate lipid droplets;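 active = lipid droplet intensity inhibited by at least 50%, with more than 500 cells counted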
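Technique: fluorescence imaging, 20x objective, two fields per well / Assay system: AML12 hepatocytes (mouse) / Measure: % inhibition of lipid droplet signal / Doses: 6.5 µM single-point dosing / Incubation: overnight exposure / Reagent: 100 µM oleic acid challenge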
SR-BI DiI inh – inhibitors of SR-BI mediated HDL lipid uptake, primary screen, ldlA[mSR-BI] cells, fluorescence, single point. ldlA[mSR-BI] CHO cells, DiI-HDL uptake fluorescence, 3 h. inhibition, % at 12.5 µM. 320,000 tested, 0.96% active;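 active = mean replicate inhibition of at least 70% and a set share of replicates each scoring 70 or more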;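 note: 0% = median of neutral control wells and 100% = median of positive control wells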
AHR act – AHR activators, primary screen, cell-based, luminescence, luciferase reporter, human | Aryl hydrocarbon receptor (Homo sapiens), P35869 | AHR-responsive luciferase reporter cells | activation, % at 5 µM | 320,000 tested, 2.5% active | AID 2796, 2010; in the data active = activation above about 47%;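 note: 0% = vehicle wells and 100% = reference agonist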
Target sequence (P35869 whole entry, looked up): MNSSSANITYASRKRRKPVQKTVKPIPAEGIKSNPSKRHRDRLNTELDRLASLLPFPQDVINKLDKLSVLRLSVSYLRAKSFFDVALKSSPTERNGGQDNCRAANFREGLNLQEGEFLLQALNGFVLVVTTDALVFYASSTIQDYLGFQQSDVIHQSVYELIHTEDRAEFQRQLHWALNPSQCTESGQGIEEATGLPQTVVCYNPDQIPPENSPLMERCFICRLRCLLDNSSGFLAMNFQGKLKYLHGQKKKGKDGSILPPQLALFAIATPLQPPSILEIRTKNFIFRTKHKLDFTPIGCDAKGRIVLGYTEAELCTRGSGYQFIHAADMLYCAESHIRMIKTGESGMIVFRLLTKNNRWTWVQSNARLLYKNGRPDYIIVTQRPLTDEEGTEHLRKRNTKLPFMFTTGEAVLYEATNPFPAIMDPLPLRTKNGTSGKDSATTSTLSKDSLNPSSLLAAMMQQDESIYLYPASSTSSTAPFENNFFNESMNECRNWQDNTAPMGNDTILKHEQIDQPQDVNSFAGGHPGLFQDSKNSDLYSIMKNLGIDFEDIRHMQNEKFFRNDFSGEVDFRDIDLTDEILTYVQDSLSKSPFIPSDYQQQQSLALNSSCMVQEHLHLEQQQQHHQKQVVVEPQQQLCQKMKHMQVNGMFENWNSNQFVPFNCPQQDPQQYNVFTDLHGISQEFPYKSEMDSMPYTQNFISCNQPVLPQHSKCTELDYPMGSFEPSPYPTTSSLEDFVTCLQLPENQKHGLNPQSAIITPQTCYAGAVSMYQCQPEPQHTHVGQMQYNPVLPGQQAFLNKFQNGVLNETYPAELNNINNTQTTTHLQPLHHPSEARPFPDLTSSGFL
AHR act confirm – AHR activators, confirmation, cell-based, luminescence, luciferase reporter, human; 2,300 tested, 87% active; shares compounds with AHR act; human cells, AHR-responsive luciferase reporter; AID 2845, 2010; activation, % at 9 µM; in the data active = activation above about 49%;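 note: HepG2 hepatoma cells carrying a DRE-driven firefly luciferase reporter; 0% = vehicle wells and 100% = reference agonist wells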
PXR counter – human PXR activators, counter-screen for AHR activator project, cell-based, luciferase luminescence; shares compounds with AHR act; cell-based PXR reporter; activation, % at 11.6 µM; 2,300 tested, 88% active; in the data active = activation above about 11%;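 note: human hepatoma DPX-2 cells expressing full-length human PXR; 0% = DMSO and 100% = reference agonist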
Numbers without * were called inactive; · = not tested or not shown.

SMILES	Yeast superoxide	SMARCA2 activ	SR-BI uptake up	Lipid droplet	SR-BI DiI inh	AHR act	AHR act confirm	PXR counter
COc1cc(C(=O)NCCC(=O)NC2CCCCC2)cc(OC)c1OC	111	-1	-8	-12	8	0	·	·
Clc1ccc2[nH]c3c(NCCCN4CCOCC4)ncnc3c2c1	94	5	2	·	-2	82*	40	37*
C/C(CC(=O)Nc1cc(Cl)ccc1Cl)=N\NC(N)=S	94	1	-57	·	57	84*	2	14*
COC[C@H]1CCCN1c1cccc2c1S(=O)(=O)N(C1CC1)CC[C@@H](C)O2	·	-3	·	·	·	·	·	·
COC(=O)C1=C(C)N(Cc2ccccc2C(F)(F)F)C(=NCc2ccc(OC)cc2)NC1c1ccccc1C(F)(F)F (configuration not stated)	·	-5	·	·	·	·	·	·
CCOC(=O)C1CCN(C2=C(NS(=O)(=O)c3ccc(Cl)cc3)C(=O)c3ccccc3C2=O)CC1	179	-1	·	3	·	4	·	·
Cc1ccc(C)c(NC(=O)NCc2ccccn2)c1	97	-2	11	-5	-11	22	·	·
CC(=O)Nc1ccc(NC(=S)NC(=O)C2CCCC2)cc1	103	-1	9	5	-9	2	·	·
COC(=O)[C@]12C[C@H](CC(=O)N3CCC(c4ccccc4)CC3)C(=O)N(Cc3ccco3)C1=C[C@H](COCc1ccccc1)O[C@@H]2C	·	3	·	·	·	·	·	·
C(=N\Nc1nc2ccccc2[nH]1)/c1ccncc1	98	4	9	-4	-9	108*	114*	11*
Cc1ccc(NCc2nc3ccccc3n2C)cc1	99	4	26	-11	-26	80*	66*	12*
CCc1cccc(CC)c1NC(=O)CSc1nc2ccc(N3C(=O)C4C5C=CC(C5)C4C3=O)cc2s1 (configuration not stated)	99	-4	-61	-23	61	126*	53*	69*
CCC(=O)Nc1ccc2c(c1)C(=O)N(C)C2=O	97	-3	3	3	-3	-3	·	·
O=C(N/N=C/c1cc2ccccc2nc1Cl)[C@H]1C[C@@H]1c1ccccc1	99	-2	-18	12	18	13	·	·
CCn1c(CNc2ccc(Cl)cc2)nnc1SCC#N	128	-2	-2	2	2	120*	100*	48*
COc1cc2c(cc1NC(=O)c1cc(-c3ccncc3)nc3ccccc13)oc1ccccc12	113	-3	-83	-10	83*	83*	71*	13*
CCCN1CCCCC(NC(=O)c2ccc(-c3ccccc3)cc2)C1=O (configuration not stated)	·	0	·	·	·	·	·	·
Oc1[nH]c2ccc(Br)cc2c1N=NC(=S)NCC1CCCO1 (configuration not stated)	110	1	-15	-5	15	104*	72*	23*
Cc1ccc2nc(SCc3nc4c(cnn4-c4ccccc4)c(=O)[nH]3)[nH]c2c1	91	1	14	·	-14	121*	29	37*
Cc1occc1C(=O)N1CCCC(N2CCN(c3cccc(C(F)(F)F)c3)CC2)C1 (configuration not stated)	100	-2	-16	-24	16	13	·	·
Cc1nc2cc(NCc3ccc(Cl)cc3)ccc2n1C	106	6	·	6	·	24	·	·
CCCC(=O)Nc1nn(C)c2nc3cc(C)ccc3cc12	98	·	·	·	·	85*	53*	·
CCC(=O)N1CCc2cc(Br)c(S(=O)(=O)NCc3ccccc3OC)cc21	·	3	·	·	·	·	·	·
Cc1ccc(C(=O)COc2nc(C)cc(C)c2C#N)cc1	119	-3	-1	·	1	46	·	·
Cc1cccc2cc(C#N)c(NCCCn3ccnc3)nc12	94	-3	5	·	-5	92*	67*	33*
SMILES	Yeast superoxide	SMARCA2 activ	SR-BI uptake up	Lipid droplet	SR-BI DiI inh	AHR act	AHR act confirm	PXR counter
CCCCNC(=S)N(C)/N=C/c1ccc2c(c1)OCO2	94	-3	-5	-18	5	159*	68*	26*
COC(=O)[C@]12C[C@H](CC(=O)NCCCCc3ccccc3)C(=O)N(Cc3ccc(Cl)cc3Cl)C1=C[C@H](C(C)(C)C)O[C@@H]2C	·	-3	·	·	·	·	·	·
O=C(Nc1nc2ccc(F)cc2s1)c1cccs1	106	-1	-28	23	28	99*	136*	9
N#Cc1c(SCC(N)=O)nsc1SCc1ccccc1Cl	107	-3	2	·	-2	101*	83*	22*
Cc1nc(N)sc1-c1csc(Nc2ccccc2)n1	123	-3	-35	-6	35	81*	147*	20*
O=c1c(-c2ccccc2)nc2ccccc2n1C(c1ccccn1)c1nc2ccccc2[nH]1 (configuration not stated)	·	1	·	·	·	·	·	·
Cc1c(C(=O)Nc2nccs2)oc2ccc(Br)cc12	129	4	-18	·	18	86*	132*	22*
Cc1cc(Br)ccc1NC(=O)c1sc2ncnc(N3CCN(c4ccccn4)CC3)c2c1C	95	0	-56	-61	56	80*	91*	19*
O=C(/C(=C(\[O-])c1ccccc1)[n+]1ccc2ccccc2c1)c1ccc(Cl)cc1	124	-1	-12	-122	12	103*	92*	54*
COc1ccc(NC(=O)c2cc3ccccc3cc2OC)cc1	103	6	-50	3	50	96*	66*	12*
Cc1sc(N/N=C/c2ccco2)nc1-c1ccccc1	101	1	-69	13	69	170*	80*	31*
COc1cccc(C2=CC(=O)C[C@H](c3ccc4c(c3)OCO4)C2)c1OC	122	·	-3	·	3	120*	109*	148*
C#CCn1cc(/C=N/NC(=O)c2cc3ccccc3o2)c2ccccc21	104	1	45	-1	-45	112*	87*	·
CCOC(=O)N1CCN(S(=O)(=O)c2ccc(C(=O)Nc3sc4c(c3C#N)CC(C)(C)NC4(C)C)cc2)CC1	96	4	-2	28	2	0	·	·
CCOCCc1nnc(NC(=O)c2cc(OC)c(OC)cc2[N+](=O)[O-])s1	90	-2	3	4	-3	0	·	·
COC(=O)[C@]12C[C@H](CC(=O)NCc3cccc(C(F)(F)F)c3)C(=O)N(CCc3ccc(OC)c(OC)c3)C1=C[C@H](COCc1ccccc1)O[C@@H]2C	·	2	·	·	·	·	·	·
COc1cccc(NC(=S)NNC(=O)c2ccccc2OC(F)F)c1	84	-3	-8	·	8	3	·	·
